Assay [1] relates to Mycobacterium tuberculosis. The assay can be described thus: Inhibition of Mycobacterium tuberculosis fumarate hydratase expressed in Escherichia coli BL21(DE3) at 100 to […] using fumaric acid as substrate preincubated for 5 mins followed by substrate addition incubated for 2 mins and measured at 24 secs interval for 10 mins by spectrometric method. The essentials:
(§1)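 Coupled assay: Mtb fumarase (33.3 nM) with citrate synthase, malate dehydrogenase, acetyl-CoA (267 µM) and NAD+ (200 µM) in 250 mM Tris pH 8.0, 5 mM MgCl2. Ligand in DMSO pre-equilibrated 5 min at 25 °C, then fumaric acid added. A340 read every 24 s over 10 min. Slope corrected by no-substrate control and normalised to uninhibited control.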

The test system of assay [2] is Mycobacterium tuberculosis. Put plainly: Binding affinity to Mycobacterium tuberculosis fumarate hydratase expressed in Escherichia coli BL21(DE3) assessed as change in melting temperature at 5 mM by Sypro orange dye based differential scanning fluorimetry.
The test system of assay [3] is Mycobacterium tuberculosis. Put plainly: Inhibition of Mycobacterium tuberculosis fumarate hydratase expressed in Escherichia coli BL21(DE3) at 50 uM using fumaric acid as substrate preincubated for 5 mins followed by substrate addition incubated for 2 mins and measured at 24 secs interval for 10 mins by spectrometric method relative to control. In a few lines: as §1

Assay [4] relates to Mycobacterium tuberculosis. The assay can be described thus: Antimycobacterial activity against Mycobacterium tuberculosis H37Rv assessed as reduction in bacterial growth incubated for 2 weeks in GAST-Fe media by 2-fold serial dilution method. It is filed as functional. Conditions: for MIC: 336 h. In a few lines: (§2)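 H37Rv grown in the test medium to OD 0.2–0.4, diluted to OD 0.0002 and added 1:1 to a two-fold serial dilution series of compound. Plates incubated 37 °C for two weeks, then MIC determined.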

The test system of assay [5] is Mycobacterium tuberculosis. The assay can be described thus: Antimycobacterial activity against Mycobacterium tuberculosis H37Rv assessed as reduction in bacterial growth incubated for 2 week in 7H9/ADC media by 2-fold serial dilution method. It is filed as functional. The note with it: for MIC: 336 h. The essentials:
as §2

The nature of assay [6]: Inhibition of Mycobacterium tuberculosis fumarate hydratase expressed in Escherichia coli BL21(DE3) using fumaric acid as substrate preincubated for 5 mins followed by substrate addition incubated for 2 mins and measured at 24 secs interval for 10 mins by spectrometric method. In a few lines: as §1
The test system of assay [7] is Mycobacterium tuberculosis. The assay can be described thus: Antimycobacterial activity against Mycobacterium tuberculosis H37Rv assessed as reduction in bacterial growth incubated for 2 weeks in 7H9/DPPC media by 2-fold serial dilution method. It is filed as functional. Conditions: for MIC: 336 h. In a few lines: as §2
The test system of assay [8] is Mycobacterium tuberculosis. Put plainly: Antimycobacterial activity against Mycobacterium tuberculosis H37Rv assessed as reduction in bacterial growth incubated for 2 weeks in 7H9/glucose media by 2-fold serial dilution method. It is filed as functional. Conditions: for MIC: 336 h. The essentials: as §2
The nature of assay [9]: Inhibition of N-terminal His6-tagged Mycobacterium tuberculosis fumarate hydratase expressed in Escherichia coli BL21(DE3) using fumaric acid as substrate preincubated for 10 mins followed by substrate addition and measured immediately by fluorescence-based HTS assay.
The test system of assay [10] is Mycobacterium tuberculosis. The assay can be described thus: Antimycobacterial activity against Mycobacterium tuberculosis H37Rv assessed as growth inhibition at 250 uM supplemented with fresh medium containing compound for every 3 days for 7 days relative to control. It is filed as functional.
In assay [11] the test system is Mycobacterium tuberculosis. Put plainly: Binding affinity to Mycobacterium tuberculosis fumarate hydratase expressed in Escherichia coli BL21(DE3) assessed as change in melting temperature at 0.625 mM by Sypro orange dye based differential scanning fluorimetry.

Molecules are shown by their SMILES. Converted amounts (≈) assume the structure as drawn. The source made the active and inactive calls. The calls are words filed in the database; no cut-off is given here. Where only a bound is given, the exact number is not on record here.

As usually defined, the inhibition is the drop in the measured response relative to a control, in per cent. As a reminder, the ΔTm is the shift of the melting midpoint relative to a reference. For the compound `Nc1cc(S(=O)(=O)N2CCCCCC2)ccc1O`, the inhibition entry in [1] was “inactive”. In [2], the ΔTm is -1.6 °C.
In the same order, the values of `COc1ccc(S(=O)(=O)N2CCCCCC2)cc1N` are “inactive” and -0.7 °C.
In the case of `COc1ccc(C(=O)N2CCCCCC2)cc1NC(=O)Cc1n[nH]c(=O)c2ccccc12`, the inhibition in assay [3] amounted to 14%.
As usually defined, the IC50 is the concentration needed to halve the response being measured. A lower IC50 goes with inhibition by little substance. Turning to `COc1ccc(S(=O)(=O)N2CCS(=O)(=O)CC2)cc1NC(=O)Cc1n[nH]c(=O)c2ccccc12`, the outcome in assay [4], in [5], in assay [7] and in assay [8] was inactive. In assay [6], the IC50 was determined as 13 µM.
As usually defined, the MIC is the lowest concentration that inhibits growth of the organism. With `COc1ccc2[nH]cc(CC(=O)Nc3cc(S(=O)(=O)N4CCCCCC4)ccc3OC)c2c1`, the MIC in assay [4] is greater than 100 µM; in [5], greater than 100 µM; in assay [7] it was 12.5 µM (≈ 5.89 µg/mL); in [8] it was greater than 100 µM. This compound also had an inhibition in assay [3] of 38%.
As for `COc1ccc(S(=O)(=O)N2CCCCCC2)cc1NC(=O)Cc1coc2ccccc12`, the MIC in [4] is greater than 100 µM; in assay [5] it was greater than 100 µM; in assay [7], 6.3 µM (≈ 2.79 µg/mL); in assay [8] it was 9.4 µM (≈ 4.16 µg/mL). Moreover, the inhibition in assay [3] is less than 10%.
In assay [3], `COc1ccc(S(=O)(=O)N2CCCCCC2)cc1NC(=O)Cn1cnc2ccccc21` came in with an inhibition of less than 10%.
As to `COc1ccc(S(=O)(=O)N2CCOCC2)cc1NC(=O)Cc1n[nH]c(=O)c2ccccc12`, the result in assay [4], in [5], in assay [7] and in [8] was inactive. The IC50 in assay [6] was found to be 12 µM.
As for `COc1ccc(S(=O)(=O)N2CCc3cc(OC)c(OC)cc3C2)cc1NC(=O)Cc1n[nH]c(=O)c2ccccc12`, the outcome in assay [4], in assay [5], in assay [7] and in [8] was inactive. For the same compound, in [6], 3.4 µM corresponded to half-maximal inhibition (IC50).
With `O=C(O)Cc1nnc(O)c2ccccc12`, in assay [1], the inhibition entry was “inactive”. Further, the ΔTm in assay [2] was -0.4 °C.
Turning to `COc1ccc(S(=O)(=O)N2CCCCCC2)cc1NC(=O)Cc1c[nH]c2ccccc12`, the MIC in [4] is greater than 100 µM; in [5] it was greater than 100 µM; in [7], 9.4 µM (≈ 4.15 µg/mL); in assay [8], 100 µM (≈ 44.2 µg/mL). The inhibition in assay [3] is 27%.
With `COc1ccc(S(=O)(=O)N2CCCCCC2)cc1NC(=O)Cc1ccncc1`, the result in assay [4], in assay [5], in assay [7] and in [8] was inactive. For the same compound, the inhibition in assay [3] was less than 10%.
Take `CCOC(=O)Cc1nnc(O)c2ccccc12`: the inhibition result in assay [1] was “inactive”. The ΔTm in assay [2] was -0.6 °C.
Taken in the same sequence, the figures for `COc1ccc(S(=O)(=O)N2CCCCCC2)cc1NC(C)=O` were “inactive” and -0.6 °C.
In assay [3], `COc1ccc(S(=O)(=O)N2CC3CC(C2)c2ccccc23)cc1NC(=O)Cc1n[nH]c(=O)c2ccccc12` registered an inhibition of 44%.
Same read-out and setting: next, `O=C(Cc1nnc(O)c2ccccc12)Nc1cccc(S(=O)(=O)N2CCCCCC2)c1`: 16%; `COc1ccc(S(=O)(=O)NCc2ccccc2)cc1NC(=O)Cc1n[nH]c(=O)c2ccccc12`: 53%; `Cc1ccc(S(=O)(=O)N2CCCCCC2)cc1NC(=O)Cc1n[nH]c(=O)c2ccccc12`: less than 10%.
Regarding `COc1ccc(S(=O)(=O)Nc2ccccc2)cc1NC(=O)Cc1n[nH]c(=O)c2ccccc12`, the result in assay [4], in assay [5], in assay [7] and in assay [8] was inactive. The IC50 in assay [6] is 17 µM.
Consider `Nc1cccc(S(=O)(=O)N2CCCCCC2)c1`, for which the inhibition entry in assay [1] was “inactive”. The ΔTm in assay [2] was -1.2 °C.
For `CNS(=O)(=O)c1ccc(OC)c(NC(=O)Cc2n[nH]c(=O)c3ccccc23)c1`, in assay [6], the IC50 was 57 µM.
For the compound `COc1ccc(S(=O)(=O)N2CCc3ccccc3C2)cc1NC(=O)Cc1n[nH]c(=O)c2ccccc12`, the outcome in assay [4], in [5], in [7] and in assay [8] was inactive. This compound also had an IC50 in assay [6] of 2.2 µM.
As to `COc1ccc(S(=O)(=O)N2CCCCCC2)cc1NC(=O)Cc1ccnc2ccccc12`, the outcome in assay [4], in [5], in assay [7] and in [8] was inactive. In assay [3], this compound had an inhibition of 86%. Moreover, the IC50 in [6] was 4.1 µM.
For the compound `CC(=O)Nc1cccc(S(=O)(=O)N2CCCCCC2)c1`, the inhibition result in assay [1] is “inactive”. Besides, the ΔTm in assay [2] was -0.4 °C.
Taken in the same sequence, the figures for `COc1ccccc1NC(=O)Cc1n[nH]c(=O)c2ccccc12` were “inactive” and -0.4 °C.
As for `COc1ccc(S(=O)(=O)N2CCCCCC2)cc1NC(=O)CCc1c[nH]c2ccccc12`, the MIC is greater than 100 µM in [4], greater than 100 µM in assay [5], 9.4 µM (≈ 4.28 µg/mL) in [7] and 25 µM (≈ 11.4 µg/mL) in assay [8]. In [3], this compound gave an inhibition of 12%.
As for `COc1ccc(S(=O)(=O)N2CCSCC2)cc1NC(=O)Cc1n[nH]c(=O)c2ccccc12`, the result in assay [4], in assay [5], in assay [7] and in assay [8] was inactive. Also, inhibition in assay [6] was half-maximal at 4.7 µM (IC50).
On to `COc1ccc(S(=O)(=O)N2CCCCCC2)cc1NC(=O)Cc1noc2ccccc12`, for which, in [3], the inhibition is less than 10%.
In the case of `COc1ccc(S(=O)(=O)N2CCCCCC2)cc1NC(=O)Cc1cccc2ccccc12`, the result in assay [4], in assay [5], in assay [7] and in assay [8] was inactive. Also, in assay [3], the inhibition was determined as 21%.
`COc1ccc(S(=O)(=O)N2CCCCCC2)cc1NC(=O)Cc1nnc(O)c2ccccc12`: the MIC in assay [4], in assay [5], in assay [7] and in assay [8] was greater than 100 µM throughout. Also, the IC50 in [9] is 2.5 µM; in [6] it was 2 µM. Also, the “growth inhibition (GI)” value in assay [10] is listed as 65%. In assay [3], this compound came in with an inhibition greater than 90%. In addition, the ΔTm in assay [11] turned out to be 3.9 °C.
Take `CNS(=O)(=O)c1ccc(OC)c(NC(C)=O)c1`: in assay [1], the inhibition entry is “inactive”. Besides, the ΔTm in assay [2] is -0.4 °C.
For `COc1ccc(S(=O)(=O)N2CCCCC2)cc1NC(=O)Cc1n[nH]c(=O)c2ccccc12`, the outcome in assay [4], in assay [5], in assay [7] and in assay [8] was inactive. The compound further registered a concentration for half-maximal inhibition (IC50) in assay [6] of 4.4 µM.
Turning to `COc1ccc(S(=O)(=O)N2CCCCCC2)cc1`, the inhibition entry in [1] is “inactive”. In addition, in assay [2], the ΔTm was determined as 0.1 °C.
Take `COc1ccc(S(=O)(=O)N2CCc3ccccc3CC2)cc1NC(=O)Cc1n[nH]c(=O)c2ccccc12`: the result in [4], in assay [5], in assay [7] and in assay [8] was inactive. The compound further showed an IC50 in assay [6] of 0.67 µM.
`COc1ccc(S(=O)(=O)N2CCN(C)CC2)cc1NC(=O)Cc1n[nH]c(=O)c2ccccc12`: the result in assay [4], in assay [5], in [7] and in assay [8] was inactive. This compound also came in with a half-maximal inhibitory concentration (IC50) in assay [6] of 38 µM.
`COc1ccc2c(c1)CCN(S(=O)(=O)c1ccc(OC)c(NC(=O)Cc3n[nH]c(=O)c4ccccc34)c1)CC2`: the outcome in [4], in assay [5], in assay [7] and in assay [8] was inactive. Further, 0.67 µM corresponded to half-maximal inhibition in [6] (IC50).
With `COc1ccc(S(=O)(=O)N2CCCCCCC2)cc1NC(=O)Cc1n[nH]c(=O)c2ccccc12`, the minimum inhibitory concentration (MIC) is greater than 100 µM in [4], greater than 100 µM in [5], 19 µM (≈ 9.21 µg/mL) in assay [7] and 25 µM (≈ 12.1 µg/mL) in assay [8]. This compound also came in with an IC50 in assay [6] of 4 µM.
